Source: PubChem
KCNK9 block: inhibitors of human KCNK9 two-pore domain potassium channel. Q9NPC2. HEK293 KCNK9, FluxOR thallium flux fluorescence; stronger effect = lower value. B-score at 10 µM. hit rate 1.2% among 310,000. AID 488922;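 active means ratio B-score over 3 SD below the library mean, with starting fluorescence within 5 SD of its mean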;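 further: negative B-score means less thallium flux so channel inhibition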
KCNQ1 pot: human KCNQ1 channel potentiation or activation; B-score at 10 µM; hit rate 0.35% among 310,000; P51787; CHO-K1 KCNQ1, thallium flux FluxOR fluorescence; stronger effect = higher value;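 active means fluorescence ratio B-score, a plate-corrected score, at least three library SD, with initial intensity B-score within 5 SD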
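Medium – assay buffer, equal DMSO in all wells · Material – CHO-K1 cell line with stable KCNQ1 potassium channel expression · Signal – kinetic FluxOR thallium fluorescence, 10-s 1-Hz baseline, 110-s post-stimulus read · Compound – single concentration per compound, DMSO matched to controls · Schedule – 37 °C overnight plating, 90-min dark dye load, 20-min compound pretreatment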
KCNK3 inh: human KCNK3 channel inhibition, primary screen. CHO-KCNK3 thallium flux, FluxOR fluorescence; stronger effect = lower value. AID 602410. hit rate 0.84% among 340,000. O14649. B-score at 10 µM;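 active means B-score under library mean minus 4 SD, starting fluorescence ratio at most library mean plus 5 SD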;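 further: more negative B-score means stronger inhibition of thallium flux through KCNK3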
hERG rescue: compounds protecting human hERG from proarrhythmic drug block. AID 1511. hit rate 0.51% among 310,000. activation (rescue from dofetilide block), less the hit threshold, % at 10 µM. CHO-hERG, FluxOR thallium flux, dofetilide IC70 present. Q12809;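 active means activation above the mean of controls blocked by dofetilide plus 5 SD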;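 further: thallium influx through hERG after potassium depolarization seen as dye fluorescence rise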
KCNQ1 block: human KCNQ1 channel inhibition; P51787; CHO-K1 KCNQ1, FluxOR thallium flux fluorescence; stronger effect = higher value; B-score at 10 µM; hit rate 1.3% among 310,000;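 active means compounds whose thallium flux B-score, printed positive for inhibition, exceeds three library SD while starting fluorescence stays within three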;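 further: channel opened by potassium depolarization with thallium stimulus after 20 min compound exposure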
Kir21 block: inhibitors of mouse Kir2.1 inward-rectifier potassium channel; P35561; HEK293-Kir2.1, FluxOR thallium flux fluorescence; stronger effect = lower value; B-score at 10 µM; hit rate 0.85% among 310,000; AID 1672;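 active means fluorescence ratio B-score at or below minus 3 SD of library scores, with starting-brightness B-score within 2 SD, cut at about -4.2 in these data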;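 further: channel flux triggered by added potassium and thallium sulfate stimulus; B-score of peak minus minimum fluorescence over baseline after thallium stimulus; more negative B-score means stronger Kir2.1 block with less thallium influx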
Target sequence (P35561 whole entry, looked up): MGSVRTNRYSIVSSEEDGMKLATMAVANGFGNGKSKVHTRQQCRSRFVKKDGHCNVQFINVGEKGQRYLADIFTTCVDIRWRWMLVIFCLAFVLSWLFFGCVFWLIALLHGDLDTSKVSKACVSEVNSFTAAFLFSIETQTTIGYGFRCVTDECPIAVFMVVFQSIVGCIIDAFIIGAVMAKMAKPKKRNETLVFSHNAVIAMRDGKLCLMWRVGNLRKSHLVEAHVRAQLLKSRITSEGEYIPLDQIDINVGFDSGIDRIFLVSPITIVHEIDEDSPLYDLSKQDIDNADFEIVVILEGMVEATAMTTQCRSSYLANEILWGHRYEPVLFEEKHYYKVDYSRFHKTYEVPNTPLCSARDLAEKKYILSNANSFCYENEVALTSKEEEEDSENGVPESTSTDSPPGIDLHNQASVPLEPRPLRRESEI
KCNK9 inh conf: human KCNK9 inhibitor confirmation. inhibition, % at 10 µM. HEK293 KCNK9 cells, FluxOR thallium flux fluorescence. shares compounds with KCNK9 block. hit rate 43% among 4,900;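 active means thallium signal inhibited by more than 5 SD of the compound-free buffer control wells, on both duplicate plates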
Kir21 sel: tests whether KCNK9 modulators also affect mouse Kir2.1. shares compounds with KCNK9 block. Kir2.1 cells, FluxOR thallium flux fluorescence. hit rate 4% among 4,900. inhibition, % at 10 µM;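 active means thallium signal drop more than 5 SD beyond the mean of the no-compound control wells, seen in both duplicate plates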;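 further: signal is fluorescence rise after thallium addition divided by baseline fluorescence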
KCNK9 uninduced: second check of KCNK9 modulator effects in non-induced HEK293 cells. inhibition, % at 10 µM. hit rate 40% among 4,900. FluxOR thallium flux. shares compounds with KCNK9 block;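 active means thallium signal drop beyond 5 SD of the untreated control mean, on both duplicate plates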
KCNK3 inh conf: human KCNK3 channel inhibition, confirmation assay | hit rate 99% among 2,400 | CHO-KCNK3 thallium flux, FluxOR fluorescence; 0% buffer, 100% carvedilol maximal block | shares compounds with KCNK3 inh | ratio percent of control, % at 10 µM | AID 651638;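 active means ratio percent of control, averaged over triplicates, above buffer control mean plus 5 SD, cut at about 64% in these data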;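 further: ratio is the fluorescence rise from min to max over baseline after thallium stimulus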
KCNK3 noninduced: KCNK3 inhibitor counter-screen hit in non-induced cells. thallium flux ratio (lower = more inhibition) at 10 µM. shares compounds with KCNK3 inh. non-induced KCNK3 parental cells, FluxOR thallium flux; stronger effect = lower value. hit rate 40% among 2,400;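 active means thallium flux ratio, averaged over three wells, more than 5 SD below the buffer control mean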;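 further: host cells are CHO cells without KCNK3 induction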
Each line names hits and unclear results; the compound was inactive in the other large screens (follow-up assays come after a bar, where shown). In the library only some 3.7% were active in any assay of this set; here they are far more common.

CCOC(=O)C1=C(c2ccccc2)NC(=O)N(C(C)=O)C1c1cccc([N+](=O)[O-])c1 (stereo unspecified)	none
O=C(N/N=C/c1cc(Br)cc(Br)c1O)c1cccc(S(=O)(=O)N2CCOCC2)c1	KCNK9 block -8.5 | KCNK9 inh conf 59% | Kir21 sel inactive | KCNK9 uninduced 68%
Cc1cccc(C)c1NC(=S)Nc1ccc(Cl)c(Cl)c1	KCNK9 block -9.1, KCNK3 inh -12, KCNQ1 block 8 | KCNK9 inh conf 48% | Kir21 sel inactive | KCNK9 uninduced inactive | KCNK3 inh conf 86 | KCNK3 noninduced 0.14
COc1cccc(CNCC(O)(c2ccc(Cl)cc2)c2ccc(Cl)cc2)c1	KCNK9 block -13.4, KCNQ1 block 7 | KCNK9 inh conf inactive | Kir21 sel inactive | KCNK9 uninduced 38.0% | KCNK3 inh conf 139.3 | KCNK3 noninduced 0.154
CC(C)(C)n1nnnc1C(c1cccs1)N(Cc1ccccc1)Cc1cccnc1 (stereo unspecified)	KCNK9 block -12.8 | KCNK9 inh conf 66.0% | Kir21 sel inactive | KCNK9 uninduced 54.5% | KCNK3 inh conf 117.7 | KCNK3 noninduced inactive
CC[N+]1(CC(O)COC2CC(C)CC(C)(C)C2)CCOCC1 (stereo unspecified)	none
O=C(N/N=C/c1cccnc1)c1ccccc1OCc1ccc(Br)cc1	KCNK9 block -11, KCNK3 inh -11 | KCNK9 inh conf 30% | Kir21 sel inactive | KCNK9 uninduced inactive | KCNK3 inh conf 115 | KCNK3 noninduced 0.16
Cc1cc2cccc(C)c2nc1SCC(=O)NC1CCCCC1	KCNK9 block -12.3, KCNK3 inh -9.5 | KCNK9 inh conf inactive | Kir21 sel inactive | KCNK9 uninduced inactive | KCNK3 inh conf 92.3 | KCNK3 noninduced inactive
COc1ccc(-c2cc(C(=O)N3CCCc4ccccc43)no2)cc1	none
CCOc1cc2c(cc1OCC)C(c1ccc(C(=O)O)cc1)NCC2 (stereo unspecified)	none
CN(C(=O)c1nn(C)c2c1CSc1ccccc1-2)c1ccc(F)cc1	none
CCN(C(=O)CN1C(=O)COc2ccc(S(=O)(=O)N3CCCCCC3)cc21)c1cccc(C)c1	KCNK9 block -12, KCNK3 inh -8.8 | KCNK9 inh conf 44% | Kir21 sel inactive | KCNK9 uninduced 24% | KCNK3 inh conf 120 | KCNK3 noninduced inactive
CS(=O)(=O)N(CC(=O)N1CCN(c2ccccc2)CC1)c1ccc(Cl)c(C(F)(F)F)c1	none | KCNK9 inh conf inactive | Kir21 sel inactive | KCNK9 uninduced inactive
COc1cccc(OCCn2cc(C(=O)c3ccco3)c3ccccc32)c1	KCNK9 block -15, KCNK3 inh -12 | KCNK9 inh conf 52% | Kir21 sel inactive | KCNK9 uninduced inactive | KCNK3 inh conf 119 | KCNK3 noninduced 0.14
Cc1c(Cl)cccc1-n1nnnc1-c1cccs1	KCNK9 block -9.3, KCNK3 inh -11 | KCNK9 inh conf 44% | Kir21 sel inactive | KCNK9 uninduced 32% | KCNK3 inh conf 108 | KCNK3 noninduced inactive
Cc1cc(C)nc(/N=C(\N)Nc2ccc(OCCC(C)C)cc2)n1	none
CC(Oc1ccc(-c2ccccc2)c(F)c1)c1ccn(S(=O)(=O)c2ccc(F)cc2)n1 (stereo unspecified)	KCNK9 block -10.3, KCNK3 inh -11.8 | KCNK9 inh conf 57.0% | Kir21 sel inactive | KCNK9 uninduced 41.5% | KCNK3 inh conf 105.7 | KCNK3 noninduced inactive
C=CCC(c1ccccc1F)N(CCN1CCOCC1)C(=O)Nc1cccc(Cl)c1 (stereo unspecified)	KCNK9 block -12.9, KCNK3 inh -8.94 | KCNK9 inh conf 57.0% | Kir21 sel inactive | KCNK9 uninduced 39.5% | KCNK3 inh conf 127.3 | KCNK3 noninduced 0.14
CCOc1ccc2nc(N3CCCCCC3)sc2c1	none
Cc1ccccc1CN(C)C(C)C(=O)Nc1ccccc1F (stereo unspecified)	KCNK9 block -13.9, KCNK3 inh -11 | KCNK9 inh conf 58.5% | Kir21 sel inactive | KCNK9 uninduced 43.5% | KCNK3 inh conf 114.0 | KCNK3 noninduced inactive
O=C(N/N=C/c1cccnc1)c1ccccc1Br	none
COc1ccc(C)cc1NC(=O)c1nn(-c2ccccc2)cc1OC	KCNK9 block -17.7 | KCNK9 inh conf 61.0% | Kir21 sel inactive | KCNK9 uninduced 31.0% | KCNK3 inh conf 129.7 | KCNK3 noninduced 0.137
Cc1ccc(NC(=S)N(CCN2CCCCC2)Cc2ccco2)cc1Cl	KCNK9 block -8.2, KCNK3 inh -10 | KCNK9 inh conf inactive | Kir21 sel inactive | KCNK9 uninduced 26% | KCNK3 inh conf 108 | KCNK3 noninduced inactive
CSc1ccc(Cl)c(C(=O)NCCOc2cc(C(C)C)ccc2C)c1	KCNK9 block -20, KCNK3 inh -10 | KCNK9 inh conf 72% | Kir21 sel inactive | KCNK9 uninduced 38% | KCNK3 inh conf 128 | KCNK3 noninduced 0.13
COC(=O)c1sc(-c2ccccc2)cc1NC(=O)C1CC1	none
CCn1cc(Cl)c(C(=O)Nc2cccc(C(F)(F)F)c2)n1	KCNK9 block -8.46 | KCNK9 inh conf 42.5% | Kir21 sel inactive | KCNK9 uninduced 33.5% | KCNK3 inh conf 108.3 | KCNK3 noninduced inactive
COc1ccc(CN2CCCC(C(=O)c3ccc(SC)cc3)C2)cc1Cn1cccn1 (stereo unspecified)	none | KCNK9 inh conf inactive | Kir21 sel inactive | KCNK9 uninduced inactive
CCCCn1c(SCc2cccc([N+](=O)[O-])c2)nc2ccsc2c1=O	KCNK9 block -16.1, KCNQ1 block 6 | KCNK9 inh conf 80.0% | Kir21 sel inactive | KCNK9 uninduced 38.5%
O=C(NCCCn1ccnc1)c1cc(S(=O)(=O)N2CCOCC2)c(Cl)cc1Cl	none
Nc1sc(-c2ccccc2)cc1C(=O)N/N=C/c1ccc(Cl)cc1	KCNK9 block -14 | KCNK9 inh conf 52% | Kir21 sel inactive | KCNK9 uninduced 38% | KCNK3 inh conf 123 | KCNK3 noninduced inactive
c1ccc(C2CCC(N3CCNCC3)CC2)cc1 (stereo unspecified)	none
